The values that follow come from ChEMBL document CHEMBL1155723, “Cytotoxic pheophorbide-related compounds from Clerodendrum calamitosum and C. cyrtophyllum” (2001).

Values after ≈ are worked out from the molar mass of the structure shown. Active and inactive are the calls of the source. The rule behind the calls is not given here.

Assay [1] concerns KB. Briefly: Cytotoxicity against human KB cells after 72 hrs by SRB assay. The format is functional. To be noted: read-out: ED50 (the source's name). Put shortly: (§1)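 Stock cultures kept in RPMI-1640 with 25 mM HEPES, 0.2% (w/v) NaHCO3, 10% (v/v) FBS and 100 µg/mL kanamycin at 37 °C, 5% CO2. Trypsinized cells seeded at 2500-10 000 per well and exposed 72 h at 37 °C to graded concentrations from DMSO stocks (final DMSO ≤2% v/v). Cells fixed with cold 50% TCA, stained with 0.4% SRB, A562 read. ED50 interpolated from dose-response, triplicate.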
(In SRB staining, fixed cells bind dye roughly in proportion to their protein.)

Assay [2] deals with HTC. Briefly: Cytostatic activity against rat HTC cells at 66 ug/ml under direct photoirradiation. The format is functional, cell-based.
Assay [3] relates to HTC. Briefly: Cytostatic activity against rat HTC cells at 66 ug/ml. In kind it is functional, cell-based.
The nature of assay [4]: Cytotoxicity against human CAKI cells after 72 hrs by SRB assay. In kind it is functional. To be noted: read-out: ED50 (the source's name). Put shortly:
as §1

The test system of assay [5] is MCF7. Put plainly: Cytotoxicity against human MCF7 cells after 72 hrs by SRB assay. The format is functional. The following applies: MCF7, 72 h, read-out: ED50 (the source's name). Summed up: as §1
Assay [6] concerns 1A9. Briefly: Cytotoxicity against human 1A9 cells after 72 hrs by SRB assay. In kind it is functional. The following applies: 1A9, 72 h, read-out: ED50 (the source's name). Summed up: as §1
Assay [7] deals with HCT-8. Briefly: Cytotoxicity against human HCT8 cells after 72 hrs by SRB assay. The format is functional. To be noted: HCT-8, 72 h, read-out: ED50 (the source's name). Put shortly:
as §1

The subject of assay [8] is HTC. Put plainly: Cytostatic activity against rat HTC cells at 33 ug/ml. In kind it is functional, cell-based.
Assay [9] relates to HTC. Briefly: Cytostatic activity against rat HTC cells at 33 ug/ml under direct photoirradiation. The format is functional, cell-based.
Assay [10] has as its system SK-MEL. Put plainly: Cytotoxicity against human SK-MEL cells after 72 hrs by SRB assay. In kind it is functional. The following applies: read-out: ED50 (the source's name). Put shortly:
as §1

Assay [11] concerns A549. Briefly: Cytotoxicity against human A549 cells after 72 hrs by SRB assay. The format is functional. To be noted: A549, 72 h, read-out: ED50 (the source's name). Put shortly: as §1
The subject of assay [12] is KB. Briefly: Selectivity for human KB-7d cells to human KB cells. In kind it is functional.
In assay [13] the test system is KB. Briefly: Selectivity for human KB-VCR cells to human KB cells. In kind it is functional.
The subject of assay [14] is KB. Briefly: Selectivity for human KB-CPT cells to human KB cells. In kind it is functional.

`C=Cc1c(C)c2cc3nc(c(C(=O)C(=O)OC)c4[nH]c(cc5nc(cc1[nH]2)C(C)=C5CC)c(C)c4C(=O)OC)[C@@H](CCC(=O)OC)[C@@H]3C`: the EC50 in [1] worked out at 0.2 µg/mL (≈ 0.306 µM); in assay [4], 0.55 µg/mL (≈ 0.843 µM); in assay [5], 0.73 µg/mL (≈ 1.12 µM); in assay [6] it was 0.2 µg/mL (≈ 0.306 µM); in [7], 0.79 µg/mL (≈ 1.21 µM); in assay [10], 1.1 µg/mL (≈ 1.69 µM). In addition, the EC50 in [11] was determined as 0.49 µg/mL (≈ 0.751 µM). Besides, the outcome in assay [2] and in assay [9] was Active. The outcome in [3] and in assay [8] was inactive.

For `C=Cc1c(C)c2cc3nc(c4c5[nH]c(cc6nc(cc1[nH]2)C(C)=C6CC)c(C)c5C(=O)[C@]4(O)C(=O)OC)[C@@H](CCC(=O)O)[C@@H]3C`, the EC50 was 1.3 µg/mL (≈ 2.14 µM) in assay [1]; 3 µg/mL (≈ 4.93 µM) in assay [4]; greater than 4 µg/mL in [5]; 1.2 µg/mL (≈ 1.97 µM) in assay [6]; greater than 4 µg/mL in assay [7]; 4 µg/mL (≈ 6.57 µM) in assay [10]. Also, the EC50 in assay [11] is greater than 4 µg/mL. For the same molecule, the result in [2] and in assay [9] was Active. Further, the result in [3] and in [8] was inactive.

For `C=Cc1c(C)c2cc3nc(c4c5[nH]c(cc6nc(cc1[nH]2)C(C)=C6CC)c(C)c5C(=O)[C@]4(O)C(=O)OC)[C@@H](CCC(=O)OC)[C@@H]3C`, the EC50 is 0.3 µg/mL (≈ 0.482 µM) in [1]; 1.9 µg/mL (≈ 3.05 µM) in assay [4]; 0.45 µg/mL (≈ 0.723 µM) in [5]; 0.27 µg/mL (≈ 0.434 µM) in assay [6]; 0.4 µg/mL (≈ 0.642 µM) in [7]; 0.84 µg/mL (≈ 1.35 µM) in assay [10]. Further, the EC50 in assay [11] came out at 0.47 µg/mL (≈ 0.755 µM). Further, the outcome in assay [2] and in assay [9] was Active. The result in assay [3] and in [8] was inactive. Besides, the results for the “fold change (FC)” value in assay [12], in assay [13] and in assay [14] were 0.8, greater than 57 and 1.1, respectively.

Take `C=Cc1c(C)c2cc3nc(c4c5[nH]c(cc6nc(cc1[nH]2)C(C)=C6CC)c(C)c5C(=O)[C@]4(O)C(=O)OC)[C@@H](CCC(=O)OC/C=C(\C)CCCC(C)CCCC(C)CCCC(C)C)[C@@H]3C` (stereo not given in full): the EC50 in assay [1] was determined as 12 µg/mL (≈ 13.5 µM); in [4] it was 19 µg/mL (≈ 21.4 µM); in assay [5], 8.8 µg/mL (≈ 9.92 µM); in assay [6], 22 µg/mL (≈ 24.8 µM); in assay [7], 14 µg/mL (≈ 15.8 µM); in [10] it was 14 µg/mL (≈ 15.8 µM). In addition, in assay [11], the EC50 stood at 15 µg/mL (≈ 16.9 µM).

`C=Cc1c(C)c2cc3nc(c4c5[nH]c(cc6nc(cc1[nH]2)C(C=O)=C6CC)c(C)c5C(=O)[C@@H]4C(=O)OC)[C@@H](CCC(=O)OC/C=C(\C)CCCC(C)CCCC(C)CCCC(C)C)[C@@H]3C` (stereo not given in full): the result in assay [9] was Active.

Take `C=Cc1c(C)c2cc3nc(c4c5[nH]c(cc6nc(cc1[nH]2)C(C)=C6CC)c(C)c5C(=O)[C@]4(O)C(=O)OC)[C@@H](CCC(=O)OC/C=C(\C)CCCC(C)CCCC(C)CC(O)CC(C)C)[C@@H]3C` (mixture of isomers): the outcome in assay [9] was Active.

`COc1cc([C@@H]2c3cc4c(cc3[C@@H](O[C@@H]3O[C@@H]5CO[C@@H](C)O[C@H]5[C@H](O)[C@H]3O)[C@H]3COC(=O)[C@H]23)OCO4)cc(OC)c1O` [ETOPOSIDE]: the “fold change (FC)” value in [12] is listed as 119; in assay [13], 153; in assay [14], 1.

Turning to `C=Cc1c(C)c2cc3nc(c4c5[nH]c(cc6nc(cc1[nH]2)C(C)=C6CC)c(C)c5C(=O)[C@@H]4C(=O)OC)[C@@H](CCC(=O)OC)[C@@H]3C` [METHYL PHEOPHORBIDE A], the EC50 in [1] was determined as 0.23 µg/mL (≈ 0.379 µM); in assay [4] it was 0.62 µg/mL (≈ 1.02 µM); in assay [5], 0.95 µg/mL (≈ 1.57 µM); in [6] it was 0.26 µg/mL (≈ 0.429 µM); in assay [7] it was 1 µg/mL (≈ 1.65 µM); in assay [10] it was 1.2 µg/mL (≈ 1.98 µM). Further, the EC50 in assay [11] was 0.83 µg/mL (≈ 1.37 µM). The outcome in assay [2] and in assay [9] was Active. The outcome in assay [3] and in [8] was inactive.

Take `CC(=O)O[C@H]1C(=O)[C@@]2(C)[C@H]([C@H](OC(=O)c3ccccc3)[C@]3(O)C[C@H](OC(=O)[C@H](O)[C@@H](NC(=O)c4ccccc4)c4ccccc4)C(C)=C1C3(C)C)[C@]1(OC(C)=O)CO[C@@H]1C[C@@H]2O` [PACLITAXEL]: the “fold change (FC)” value in [12] is recorded as 1; in [13], 15; in assay [14], 1.

Regarding `C=Cc1c(C)c2cc3nc(c4c5[nH]c(cc6nc(cc1[nH]2)C(C)=C6CC)c(C)c5C(=O)[C@@H]4C(=O)OC)[C@@H](CCC(=O)O)[C@@H]3C` [PHEOPHORBIDE A], the EC50 in assay [1] amounted to 0.46 µg/mL (≈ 0.776 µM); in assay [4], 0.88 µg/mL (≈ 1.48 µM); in assay [5], 1.6 µg/mL (≈ 2.7 µM); in assay [6], 0.48 µg/mL (≈ 0.81 µM); in assay [7] it was 1.5 µg/mL (≈ 2.53 µM); in [10], 0.91 µg/mL (≈ 1.54 µM). The EC50 in [11] worked out at 1.5 µg/mL (≈ 2.53 µM). In addition, the outcome in [2] and in [9] was Active. Further, the result in [3] and in [8] was inactive. For the same molecule, the “fold change (FC)” value in assay [12] was 1; in assay [13], 0.6; in assay [14], 1.1.

`C=Cc1c(C)c2cc3nc(c(C(=O)C(=O)OC)c4[nH]c(cc5nc(cc1[nH]2)C(C)=C5CC)c(C)c4C(=O)OC)[C@@H](CCC(=O)O)[C@@H]3C` [PURPURIN 7 DIMETHYL ESTER]: the EC50 turned out to be 0.7 µg/mL (≈ 1.1 µM) in assay [1]; 1.3 µg/mL (≈ 2.04 µM) in assay [4]; 1.6 µg/mL (≈ 2.51 µM) in assay [5]; 0.64 µg/mL (≈ 1 µM) in [6]; 1.6 µg/mL (≈ 2.51 µM) in assay [7]; 1.1 µg/mL (≈ 1.72 µM) in assay [10]. For the same molecule, the EC50 in assay [11] is 1.8 µg/mL (≈ 2.82 µM). Also, the outcome in [2] and in [9] was Active. Besides, the result in assay [3] and in [8] was inactive. Besides, the “fold change (FC)” value in assay [12] is recorded as 0.7; in assay [13] it was 0.5; in [14], 1.
